Source: ChEMBL document CHEMBL3526142, “Biotransformation of a novel antimitotic agent, I-387, by mouse, rat, dog, monkey, and human liver microsomes and in vivo pharmacokinetics in mice” (Drug Metab Dispos, 2011)

Key:
[1] = Oral bioavailability in ICR mouse at 5 mg/kg via gavage after 30 mins by LC-MS/MS analysis; format: ADME, organism-based; details: in vivo
Outline: (§1)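 Male ICR mice (5–6 weeks, 20–25 g) dosed by gavage in 10% DMSO in PEG300. Three to four mice per time point were euthanized under isoflurane and blood taken from the posterior vena cava. Plasma was acetonitrile-precipitated and analysed by LC-MS/MS (MRM m/z 388.2→192). Tmax read by visual inspection. F = (AUC_oral × dose_iv)/(AUC_iv × dose_oral), with AUC_inf by trapezoidal rule; n = 3/dose group.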

[2] = Oral bioavailability in ICR mouse at 15 mg/kg via gavage after 30 mins by LC-MS/MS analysis; format: ADME, organism-based; details: in vivo; outline: as §1
[3] = AUC (infinity) in ICR mouse at 5 mg/kg, iv by LC-MS/MS analysis; format: ADME, organism-based; parameters: time infinity, dose 5 mg/kg, route intravenous; details: plasma
Outline: (§2)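 Male ICR mice (5–6 weeks, 20–25 g), single doses of 1, 5 or 15 mg/kg in 10% DMSO/PEG300, given iv by tail vein, ip, or orally by gavage. Three to four mice per time point, euthanized under isoflurane, blood drawn from posterior vena cava. Plasma protein precipitated with acetonitrile containing internal standard, then LC-MS/MS (MRM m/z 388.2→192). Noncompartmental analysis of mean concentration-time data, AUCinf by trapezoidal rule with extrapolation, CL = dose/AUCinf, Cmax read from the curve. F = (AUCnon-iv × dose iv)/(AUCiv × dose non-iv). n = 3 per dose group.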

[4] = Drug metabolism in monkey liver microsomes assessed as (3-(1H-indol-2-yl)phenyl)(3,4,5-trimethoxyphenyl)methanol formation at 0.5 uM after 2 hrs by LC-MS/MS analysis in presence of 3 mM NADPH; format: ADME, Macaca mulatta; details: rhesus monkey
Outline: (§3)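 Pooled liver microsomes (1 mg/ml protein) incubated with 0.5 µM substrate and 3 mM NADPH in 65 mM potassium phosphate, pH 7.4, 1% methanol, at 37°C for 2 h. Stopped with ice-cold acetonitrile containing internal standard, centrifuged. Supernatant analysed by LC-MS/MS on a C18 column, 15-min gradient, with product ion scans for metabolite identification.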

[5] = Cmax in ICR mouse at 5 mg/kg, po via gavage by LC-MS/MS analysis; format: ADME, organism-based; parameters: dose 5 mg/kg, route oral; details: in vivo; outline: as §2
[6] = Tmax in ICR mouse at 5 mg/kg, ip by LC-MS/MS analysis; format: ADME, organism-based; parameters: dose 5 mg/kg, route intraperitoneal; details: in vivo
Outline: (§4)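 Male ICR mice (20–25 g) given the compound intraperitoneally or by gavage in 10% DMSO/PEG300. Three to four mice were sacrificed per time point and plasma collected from the vena cava. Plasma was precipitated with acetonitrile containing internal standard and analysed by LC-MS/MS. Noncompartmental analysis of mean concentration-time data: terminal t1/2 = ln2/λz; Tmax by inspection; n = 3/dose group.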

[7] = Terminal half life in ICR mouse at 5 mg/kg, po via gavage by LC-MS/MS analysis; format: ADME, organism-based; parameters: dose 5 mg/kg, route oral; details: in vivo, read-out: beta t1/2 (converted); outline: as §4
[8] = Metabolic stability in dog liver microsomes assessed as half life during phase 1 at 0.5 uM by LC-MS/MS analysis in presence of 3 mM NADPH and absence of UDPGA; format: ADME, Canis lupus familiaris; details: read-out: alphat1/2
Outline: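 Pooled liver microsomes (1 mg/ml) incubated with 0.5 µM substrate and 3 mM NADPH in 65 mM potassium phosphate, pH 7.4, 1% methanol, at 37°C. The phase I+II set also had 5 mM UDPGA, 5 mM D-saccharolactone, 50 µg/ml alamethicin and 3 mM MgCl2. Stopped at 10–90 min with cold acetonitrile plus internal standard. Parent remaining by LC-MS/MS relative to time 0. t1/2 from a two-parameter single exponential decay fit; n = 2–3.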

[9] = Volume of distribution at steady state in ICR mouse at 1 mg/kg, iv by LC-MS/MS analysis; format: ADME, organism-based; parameters: dose 1 mg/kg, route intravenous; details: in vivo, read-out: Vdss
Outline: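 Tail-vein injection in male ICR mice (5–6 weeks), vehicle 10% DMSO in PEG300. Serial terminal sampling of 3–4 mice per time point, with posterior vena cava blood. Plasma was acetonitrile-precipitated and measured by LC-MS/MS. Noncompartmental analysis of mean data: t1/2 = ln2/λz, CL = dose/AUC_inf, Vd_ss = CL × MRT_inf; n = 3/dose group.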

[10] = Cmax in ICR mouse at 5 mg/kg, iv by LC-MS/MS analysis; format: ADME, organism-based; parameters: dose 5 mg/kg, route intravenous; details: in vivo; outline: as §2
Liver = test: Drug level in mouse liver microsomes assessed as compound retention time treated with 0.5 uM I-387 after 2 hrs by LC-MS/MS analysis; format: ADME; outline: as §3
[11] = Tmax in ICR mouse at 15 mg/kg, ip by LC-MS/MS analysis; format: ADME, organism-based; parameters: dose 15 mg/kg, route intraperitoneal; details: in vivo; outline: as §4
[12] = Tmax in ICR mouse at 1 mg/kg, po by LC-MS/MS analysis; format: ADME, organism-based; parameters: dose 1 mg/kg, route oral; details: in vivo; outline: as §1
[13] = AUC (infinity) in ICR mouse at 15 mg/kg, iv by LC-MS/MS analysis; format: ADME, organism-based; parameters: time infinity, dose 15 mg/kg, route intravenous; details: plasma; outline: as §2
[14] = Mean residence time (infinity) in ICR mouse at 15 mg/kg, po via gavage by LC-MS/MS analysis; format: ADME, organism-based; parameters: dose 15 mg/kg, route oral; details: in vivo; outline: as §2
[15] = Cmax in ICR mouse at 1 mg/kg, iv by LC-MS/MS analysis; format: ADME, organism-based; parameters: dose 1 mg/kg, route intravenous; details: in vivo; outline: as §2
[16] = Mean residence time (infinity) in ICR mouse at 1 mg/kg, iv by LC-MS/MS analysis; format: ADME, organism-based; parameters: dose 1 mg/kg, route intravenous; details: in vivo; outline: as §2
[17] = AUC (infinity) in ICR mouse at 5 mg/kg, po via gavage by LC-MS/MS analysis; format: ADME, organism-based; parameters: time infinity, dose 5 mg/kg, route oral; details: plasma; outline: as §2
[18] = Mean residence time (infinity) in ICR mouse at 15 mg/kg, iv by LC-MS/MS analysis; format: ADME, organism-based; parameters: dose 15 mg/kg, route intravenous; details: in vivo; outline: as §2
[19] = Terminal half life in ICR mouse at 15 mg/kg, po via gavage by LC-MS/MS analysis; format: ADME, organism-based; parameters: dose 15 mg/kg, route oral; details: in vivo, read-out: beta t1/2 (converted); outline: as §4
[20] = Metabolic stability in mouse liver microsomes assessed as half life during phase 1 at 0.5 uM by LC-MS/MS analysis in presence of 3 mM NADPH and absence of UDPGA; format: ADME; details: read-out: alphat1/2
Outline: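 Pooled liver microsomes at 1 mg/ml protein with 3 mM NADPH, 0.5 μM substrate in 65 mM potassium phosphate pH 7.4, 1% methanol, 37°C. Incubations stopped at 10, 20, 30, 60 and 90 min with ice-cold acetonitrile plus internal standard, then LC-MS/MS of parent remaining relative to time 0. Half-life from a two-parameter single exponential decay fit; n = 2 to 3.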

[21] = Metabolic stability in monkey liver microsomes assessed as half life during phase 1 and 2 at 0.5 uM by LC-MS/MS analysis in presence of 3 mM NADPH and […] UDPGA; format: ADME, Macaca mulatta; details: rhesus monkey, read-out: alphat1/2

bioavailability [1]: 13% | bioavailability [2]: 8% | AUC(0-inf) [3]: 3950 ng·h/mL | Drug metabolism [4]: metabolite_detected | Cmax [5]: 100 ng/mL | Tmax [6]: 5 min | half-life [7]: 462 min | half-life at 0.5 µM [8]: 29 min | Vd [9]: 5.3 L/kg | Cmax [10]: 2860 ng/mL | Retention_time (Liver): 11.3 min | Tmax [11]: 10 min | Tmax [12]: 30 min | AUC(0-inf) [13]: 13400 ng·h/mL | MRT inf [14]: 534 min | Cmax [15]: 550 ng/mL | MRT inf [16]: 180 min | AUC(0-inf) [17]: 517 ng·h/mL | MRT inf [18]: 528 min | half-life [19]: 474 min | half-life at 0.5 µM [20]: 37 min | half-life at 0.5 µM [21]: 11 min
SMILES: COc1cc(C(=O)c2cccc(-c3cc4ccccc4[nH]3)c2)cc(OC)c1OC
